Experimental data reported in ChEMBL document CHEMBL1132602, “Identification of novel classes of protein kinase inhibitors using combinatorial peptide chemistry based on functional genomics knowledge” (J Med Chem, 1999).
Starred links: 1 amine or outer side, 2 acyl side, 3 side chain; linkers in the order of their positions; H or OH if unused. Non-standard residues stand in square brackets, D forms with d. Residues, ends and D or L forms follow the SMILES beside them. X1 = O=C(C1CCC(N[*:1])CC1)[*:2]

Assays:
CaM kinase II = CaM kinase II (Homo sapiens, UniProt Q13557+Q13555+Q13554+Q9UQM7); assay: Inhibitory activity against CaMPKII (Calcium/calmodulin-dependent protein kinase type II); type: protein assay
[1] = biological target: Myosin light chain kinase, smooth muscle (Gallus gallus, UniProt P11799); assay: Inhibitory activity against MLCK (smooth muscle myosin light chain kinase)
[2] = Ratio of the inhibitory concentrations against CaMPKII and MLCK. IC50 (CaMPKII ) / IC50 (MLCK).
In short: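 Ratio of IC50 values from the two radiometric assays, both with 0.2 mM [γ-32P]ATP and 20 μM peptide substrate. CaMPKII was activated with 30 μM CaM and 2 mM CaCl2 and run 8 min. Chicken gizzard MLCK was activated with 1 μM CaM and 5 μM CaCl2 and run 20 min. Both at 25 °C, IC50 from 15–85% activity regression.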

Chain of Myosin light chain kinase, smooth muscle (P11799 whole entry): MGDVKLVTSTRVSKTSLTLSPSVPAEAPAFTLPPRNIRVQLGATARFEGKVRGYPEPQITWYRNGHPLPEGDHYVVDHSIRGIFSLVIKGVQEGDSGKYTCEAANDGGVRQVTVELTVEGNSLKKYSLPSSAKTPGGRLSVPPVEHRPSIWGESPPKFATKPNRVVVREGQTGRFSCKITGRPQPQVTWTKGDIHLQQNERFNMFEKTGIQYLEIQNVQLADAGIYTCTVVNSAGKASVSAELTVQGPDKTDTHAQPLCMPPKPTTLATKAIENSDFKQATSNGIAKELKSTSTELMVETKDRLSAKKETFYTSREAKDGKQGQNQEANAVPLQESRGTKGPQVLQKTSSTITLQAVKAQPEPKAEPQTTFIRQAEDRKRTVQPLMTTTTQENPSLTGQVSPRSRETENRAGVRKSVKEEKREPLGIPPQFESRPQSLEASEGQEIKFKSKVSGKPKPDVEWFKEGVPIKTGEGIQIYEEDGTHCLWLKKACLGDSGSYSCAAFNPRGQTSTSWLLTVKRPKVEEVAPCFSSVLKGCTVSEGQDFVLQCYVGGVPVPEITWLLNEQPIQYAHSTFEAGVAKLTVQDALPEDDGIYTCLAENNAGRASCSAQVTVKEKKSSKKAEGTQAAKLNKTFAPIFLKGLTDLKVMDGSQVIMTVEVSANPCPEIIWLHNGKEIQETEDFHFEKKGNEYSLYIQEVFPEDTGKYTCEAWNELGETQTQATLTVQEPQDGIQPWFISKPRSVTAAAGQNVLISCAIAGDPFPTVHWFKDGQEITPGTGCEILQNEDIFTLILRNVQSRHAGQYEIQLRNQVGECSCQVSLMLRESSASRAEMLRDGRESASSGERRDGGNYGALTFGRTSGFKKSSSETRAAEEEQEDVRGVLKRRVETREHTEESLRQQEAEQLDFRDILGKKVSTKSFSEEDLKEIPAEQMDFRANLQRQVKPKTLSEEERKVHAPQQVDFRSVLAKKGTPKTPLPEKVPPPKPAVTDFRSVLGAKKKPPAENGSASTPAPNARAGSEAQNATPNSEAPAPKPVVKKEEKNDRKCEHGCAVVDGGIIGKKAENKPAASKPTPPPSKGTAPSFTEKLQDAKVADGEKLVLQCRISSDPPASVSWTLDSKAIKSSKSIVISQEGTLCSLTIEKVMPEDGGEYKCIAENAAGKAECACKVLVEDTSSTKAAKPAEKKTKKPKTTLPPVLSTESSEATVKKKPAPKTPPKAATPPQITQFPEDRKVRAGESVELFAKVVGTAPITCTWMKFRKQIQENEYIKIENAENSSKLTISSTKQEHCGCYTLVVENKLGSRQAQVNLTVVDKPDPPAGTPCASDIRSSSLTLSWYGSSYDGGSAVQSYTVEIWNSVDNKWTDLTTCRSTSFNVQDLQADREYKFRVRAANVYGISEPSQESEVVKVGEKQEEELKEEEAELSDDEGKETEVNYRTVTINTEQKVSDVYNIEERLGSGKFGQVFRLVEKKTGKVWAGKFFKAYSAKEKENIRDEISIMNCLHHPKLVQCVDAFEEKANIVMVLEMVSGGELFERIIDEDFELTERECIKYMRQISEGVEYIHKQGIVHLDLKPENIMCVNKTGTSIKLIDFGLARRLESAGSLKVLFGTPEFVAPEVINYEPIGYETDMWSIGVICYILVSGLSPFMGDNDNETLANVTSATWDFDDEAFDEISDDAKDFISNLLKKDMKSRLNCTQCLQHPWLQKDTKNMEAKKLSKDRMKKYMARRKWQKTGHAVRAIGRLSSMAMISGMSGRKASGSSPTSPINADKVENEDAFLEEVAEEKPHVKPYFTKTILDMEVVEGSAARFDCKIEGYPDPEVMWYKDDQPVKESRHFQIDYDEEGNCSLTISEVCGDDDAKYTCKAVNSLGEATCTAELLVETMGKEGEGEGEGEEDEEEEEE

Compound | IC50 (CaM kinase II) [µM] | IC50 [1] [µM] | Ratio [2]
C[C@@H](O)[C@H](NC(=O)[C@H](CCCCN)NC(=O)[C@H](Cc1ccc(O)cc1)NC(=O)[C@H](CCCCN)NC(=O)[C@H](CCCCN)NC(=O)[C@@H](N)CCCN=C(N)N)C(=O)N[C@@H](CCCN=C(N)N)C(=O)N[C@@H](CCCN=C(N)N)C(=O)N[C@@H](CCCCN)C(N)=O | > 200 | 0.73 | –
C[C@H](O)[C@H](NC(=O)[C@H](CCCCN)NC(=O)[C@H](Cc1ccc(O)cc1)NC(=O)[C@H](CCCCN)NC(=O)[C@H](CCCCN)NC(=O)[C@@H](N)CCCN=C(N)N)C(=O)N[C@@H](CCCN=C(N)N)C(=O)N[C@@H](CCCN=C(N)N)C(=O)N[C@@H](CCCCN)C(N)=O | – | – | > 274
NCCCC[C@H](NC(=O)[C@H](CCCN=C(N)N)NC(=O)[C@H](CCCN=C(N)N)NC(=O)C1CCC(NC(=O)[C@H](CCCCN)NC(=O)[C@H](Cc2ccc(O)cc2)NC(=O)[C@H](CCCCN)NC(=O)[C@H](CCCCN)NC(=O)[C@@H](N)CCCN=C(N)N)CC1)C(N)=O (stereo not given in full) (H-RKKYK[X1]RRK-NH2) | > 200 | 0.27 | > 741
NCCCC[C@H](NC(=O)[C@H](CCCN=C(N)N)NC(=O)[C@H](CCCN=C(N)N)NC(=O)C1CCC(NC(=O)C2CCC(NC(=O)[C@H](Cc3ccc(O)cc3)NC(=O)[C@H](CCCCN)NC(=O)[C@H](CCCCN)NC(=O)[C@@H](N)CCCN=C(N)N)CC2)CC1)C(N)=O (stereo not given in full) (H-RKKY[X1][X1]RRK-NH2) | > 200 | 0.11 | > 1820
NCCCC[C@H](NC(=O)[C@H](CCCN=C(N)N)NC(=O)[C@H](CCCN=C(N)N)NC(=O)[C@H](Cc1ccc(O)cc1)NC(=O)C1CCC(NC(=O)C2CCC(NC(=O)[C@H](CCCCN)NC(=O)[C@H](CCCCN)NC(=O)[C@@H](N)CCCN=C(N)N)CC2)CC1)C(N)=O (stereo not given in full) (H-RKK[X1][X1]YRRK-NH2) | > 200 | – | > 67
NCCCC[C@H](NC(=O)[C@H](CCCN=C(N)N)NC(=O)[C@H](CCCN=C(N)N)NC(=O)C1CCC(NC(=O)C2CCC(NC(=O)C3CCC(NC(=O)[C@H](CCCCN)NC(=O)[C@H](CCCCN)NC(=O)[C@@H](N)CCCN=C(N)N)CC3)CC2)CC1)C(N)=O (stereo not given in full) (H-RKK[X1][X1][X1]RRK-NH2) | > 200 | – | > 10
H-RKKYKDRRK-NH2 | > 200 | 0.61 | > 328
H-RKKYKFRRK-NH2 | > 200 | 0.15 | > 1330
H-RKKYKGRRK-NH2 [listing 1 of 2 here] | – | 0.31 | –
H-RKKYKKRRK-NH2 | > 200 | 0.22 | > 909
H-RKKYKLRRK-NH2 | 132 | 0.32 | 413
H-RKKYKMRRK-NH2 [listing 1 of 2 here] | > 200 | – | > 1250
H-RKKYKNRRK-NH2 [listing 1 of 2 here] | – | 0.29 | –
H-RKKYKPRRK-NH2 | > 200 | 0.12 | > 1670
H-RKKYKQRRK-NH2 | > 200 | 0.3 | > 667
H-RKKYKSRRK-NH2 [listing 1 of 2 here] | – | 0.15 | –

More lines, now with the values ahead:

IC50 (CaM kinase II) [µM] | IC50 [1] [µM] | Ratio [2] | Compound
57.4 | 0.16 | – | CC[C@H](C)[C@H](NC(=O)[C@H](CCCCN)NC(=O)[C@H](Cc1ccc(O)cc1)NC(=O)[C@H](CCCCN)NC(=O)[C@H](CCCCN)NC(=O)[C@@H](N)CCCNC(=N)N)C(=O)N[C@@H](CCCNC(=N)N)C(=O)N[C@@H](CCCNC(=N)N)C(=O)N[C@@H](CCCCN)C(N)=O
– | – | 359 | CC[C@@H](C)[C@H](NC(=O)[C@H](CCCCN)NC(=O)[C@H](Cc1ccc(O)cc1)NC(=O)[C@H](CCCCN)NC(=O)[C@H](CCCCN)NC(=O)[C@@H](N)CCCN=C(N)N)C(=O)N[C@@H](CCCN=C(N)N)C(=O)N[C@@H](CCCN=C(N)N)C(=O)N[C@@H](CCCCN)C(N)=O
> 200 | 0.04 | > 5000 | NCCCC[C@H](NC(=O)[C@H](CCCN=C(N)N)NC(=O)[C@H](CCCN=C(N)N)NC(=O)[C@H](Cc1ccc(O)cc1)NC(=O)C1CCC(NC(=O)[C@H](Cc2ccc(O)cc2)NC(=O)[C@H](CCCCN)NC(=O)[C@H](CCCCN)NC(=O)[C@@H](N)CCCN=C(N)N)CC1)C(N)=O (stereo not given in full) (H-RKKY[X1]YRRK-NH2)
> 200 | 1.04 | > 192 | NCCCC[C@H](NC(=O)[C@H](CCCN=C(N)N)NC(=O)[C@H](CCCN=C(N)N)NC(=O)[C@H](Cc1ccc(O)cc1)NC(=O)[C@H](CCCCN)NC(=O)C1CCC(NC(=O)[C@H](CCCCN)NC(=O)[C@H](CCCCN)NC(=O)[C@@H](N)CCCN=C(N)N)CC1)C(N)=O (stereo not given in full) (H-RKK[X1]KYRRK-NH2)
> 200 | 20 | > 10 | NCCCC[C@H](NC(=O)[C@H](CCCN=C(N)N)NC(=O)[C@H](CCCN=C(N)N)NC(=O)C1CCC(NC(=O)[C@H](CCCCN)NC(=O)C2CCC(NC(=O)[C@H](CCCCN)NC(=O)[C@H](CCCCN)NC(=O)[C@@H](N)CCCN=C(N)N)CC2)CC1)C(N)=O (stereo not given in full) (H-RKK[X1]K[X1]RRK-NH2)
– | 2.97 | – | N=C(N)NCCC[C@H](NC(=O)[C@H](CCCNC(=N)N)NC(=O)[C@H](Cc1ccc(O)cc1)NC(=O)C1CCC(NC(=O)C2CCC(NC(=O)[C@H](CCCCN)NC(=O)[C@H](CCCCN)NC(=O)[C@@H](N)CCCNC(=N)N)CC2)CC1)C(=O)N[C@@H](CCCCN)C(N)=O (stereo not given in full) (H-RKK[X1][X1]YRRK-NH2)
– | 20 | – | N=C(N)NCCC[C@H](NC(=O)C1CCC(NC(=O)C2CCC(NC(=O)C3CCC(NC(=O)[C@H](CCCCN)NC(=O)[C@H](CCCCN)NC(=O)[C@@H](N)CCCNC(=N)N)CC3)CC2)CC1)C(=O)N[C@@H](CCCNC(=N)N)C(=O)N[C@@H](CCCCN)C(N)=O (stereo not given in full) (H-RKK[X1][X1][X1]RRK-NH2)
> 200 | 0.42 | > 476 | H-RKKYKARRK-NH2
> 200 | 0.87 | > 230 | H-RKKYKERRK-NH2
> 200 | – | > 645 | H-RKKYKGRRK-NH2 [listing 2 of 2 here]
16.2 | 0.29 | 56 | H-RKKYKHRRK-NH2
– | 0.16 | – | H-RKKYKMRRK-NH2 [listing 2 of 2 here]
> 200 | – | > 690 | H-RKKYKNRRK-NH2 [listing 2 of 2 here]
> 200 | – | > 1330 | H-RKKYKSRRK-NH2 [listing 2 of 2 here]
> 200 | – | > 556 | H-RKKYKVRRK-NH2 [listing 1 of 2 here]
– | 0.36 | – | H-RKKYKVRRK-NH2 [listing 2 of 2 here]
26.7 | 0.2 | 134 | H-RKKYKWRRK-NH2
> 200 | 0.05 | > 4000 | H-RKKYKYRRK-NH2
